We go through 30 molecules from ChEMBL document CHEMBL1139823, “Rational design of conformationally restricted quinazolinone inhibitors of poly(ADP-ribose)polymerase” (Bioorg Med Chem Lett, 2007).

In general, IC50 refers to the concentration needed to halve the response being measured. In general, CLint scaled refers to the rate of metabolic loss divided by the concentration.

A value given as a limit tells only on which side of the number the result lay.

In data set [1] the target is Poly [ADP-ribose] polymerase 1 (Homo sapiens, UniProt P09874). Description: Inhibition of human PARP1.
Chain of Poly [ADP-ribose] polymerase 1 (P09874 whole entry): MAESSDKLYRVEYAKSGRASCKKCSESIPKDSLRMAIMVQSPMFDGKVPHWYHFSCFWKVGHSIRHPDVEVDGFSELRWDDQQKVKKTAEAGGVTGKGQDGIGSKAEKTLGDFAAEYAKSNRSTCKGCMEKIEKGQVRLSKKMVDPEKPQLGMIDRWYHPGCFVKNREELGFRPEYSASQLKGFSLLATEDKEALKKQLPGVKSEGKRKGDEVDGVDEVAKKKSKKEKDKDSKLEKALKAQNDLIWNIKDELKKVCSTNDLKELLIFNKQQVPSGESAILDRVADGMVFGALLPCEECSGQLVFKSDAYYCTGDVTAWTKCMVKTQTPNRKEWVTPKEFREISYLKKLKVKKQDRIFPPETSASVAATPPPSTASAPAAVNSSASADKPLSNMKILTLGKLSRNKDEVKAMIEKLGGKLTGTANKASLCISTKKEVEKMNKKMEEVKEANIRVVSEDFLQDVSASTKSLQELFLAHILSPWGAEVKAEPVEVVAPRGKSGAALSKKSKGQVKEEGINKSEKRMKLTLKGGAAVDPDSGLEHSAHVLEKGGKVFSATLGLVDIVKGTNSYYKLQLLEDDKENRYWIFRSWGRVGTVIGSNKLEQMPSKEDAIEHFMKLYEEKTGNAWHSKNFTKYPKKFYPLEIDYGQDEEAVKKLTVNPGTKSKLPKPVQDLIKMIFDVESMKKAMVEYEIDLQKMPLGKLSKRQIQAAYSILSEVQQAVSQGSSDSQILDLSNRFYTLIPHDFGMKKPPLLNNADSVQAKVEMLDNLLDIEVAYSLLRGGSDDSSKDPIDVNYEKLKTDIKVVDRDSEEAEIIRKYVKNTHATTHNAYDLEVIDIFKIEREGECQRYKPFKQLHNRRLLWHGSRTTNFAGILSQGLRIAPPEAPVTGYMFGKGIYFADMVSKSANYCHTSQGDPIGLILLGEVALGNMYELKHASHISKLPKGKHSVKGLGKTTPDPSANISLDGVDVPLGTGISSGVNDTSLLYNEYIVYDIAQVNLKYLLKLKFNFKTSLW
Data set [2] is described as follows: Drug level in mouse brain at 32 mg/kg, po after 2.0 hrs. It is filed as ADME, organism-based. On the set-up: dose 32 mg/kg, route oral. Conditions: read-out: Drug uptake. A digest of the protocol:
(§1)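 Mice dosed orally at 32 mg/kg (n = 2). Compound levels in brain (µg/g tissue) and plasma (µg/mL) measured by ex vivo assay at 0.5 and 2.0 h after dosing.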

Data set [3] in a line: Drug level in mouse plasma at 32 mg/kg, po after 0.5 hr. Format: ADME, organism-based. Further details: dose 32 mg/kg, route oral. The procedure, abridged:
as §1

Data set [4] is described as follows: Drug level in mouse plasma at 32 mg/kg, po after 2.0 hrs. Format: ADME, organism-based. On the set-up: dose 32 mg/kg, route oral. A digest of the protocol:
as §1

Data set [5] is described as follows: Drug level in mouse brain at 32 mg/kg, po after 0.5 hr. To be noted: read-out: Drug uptake. It is filed as ADME, organism-based. On the set-up: dose 32 mg/kg, route oral. The procedure, abridged: as §1
Data set [6] in a line: Metabolic stability assessed as Intrinsic clearance in mouse liver microsomes after 60 mins. Background: Liver microsomes are a subcellular fraction often used to study metabolism.
Data set [7] can be described thus: Metabolic stability assessed as Intrinsic clearance in human liver microsomes after 60 mins.

For `O=c1[nH]c(C2=CC(N3CC=C(c4ccccc4)CC3)CC2)nc2ccccc12` (racemic), the IC50 in data set [1] worked out at 16 nM.
Regarding `O=c1[nH]c(CCCN2CC=C(c3ccc(F)cc3)CC2)nc2c(Cl)cccc12`, the concentration at 2 h is 2800 ng/g in data set [2] and 1200 ng/mL in data set [4]. In addition, the concentration at 0.5 h was determined as 1900 ng/mL in data set [3] and 8400 ng/g in data set [5]. Further, the intrinsic metabolic clearance (CLint scaled) at 1 h in data set [6] worked out at 3910 mL/min/kg.
As to `O=c1[nH]c(C2=CC(N3CC=C(c4ccc(F)cc4)CC3)CC2)nc2c(Cl)cccc12` (configuration not stated), the values for the intrinsic metabolic clearance (CLint scaled) at 1 h in data set [7] and in data set [6] were 54 mL/min/kg and 1330 mL/min/kg, respectively. Further, the figures for the concentration at 2 h in data set [2] and in data set [4] were 900 ng/g and 17700 ng/mL, respectively. Also, the concentration at 0.5 h was 15200 ng/mL in data set [3] and 400 ng/g in data set [5]. The IC50 in data set [1] came to 36 nM.
The molecule `Cc1cccc2c(=O)[nH]c(C3=CC(N4CCC(c5ccc(Cl)cc5)CC4)CC3)nc12` (configuration not stated) yielded an IC50 in data set [1] of 46 nM.
In data set [1], `Cc1cccc2c(=O)[nH]c(CCCN3CC=C(c4ccc(Cl)cc4)CC3)nc12` showed an IC50 of 16 nM. Compared with the last molecule, the IC50 is about 2.9-fold lower.
Same read-out and setting: the result for `O=c1[nH]c([C@H]2CC[C@@H](N3CC=C(c4ccccc4)CC3)CC2)nc2ccccc12` reads 1600 nM; that for `O=c1[nH]c(C2=C[C@H](N3CC=C(c4ccccc4)CC3)CC2)nc2c(Cl)cccc12`, 286 nM; that for `O=c1[nH]c(C2CCCC(N3CC=C(c4ccccc4)CC3)C2)nc2ccccc12` (racemic), 1800 nM.
In data set [1], `O=c1[nH]c(C2=CC(N3CC=C(c4ccccc4)CC3)CCC2)nc2ccccc12` (configuration not stated) had a 50% inhibitory concentration (IC50) of 160 nM.
Regarding `O=c1[nH]c([C@H]2CC[C@H](N3CC=C(c4ccccc4)CC3)CC2)nc2ccccc12`, in data set [1], inhibition was half-maximal at 8400 nM (IC50).
Still for that read-out and setting: the result for `O=c1[nH]c(C2CCC(N3CCC(c4ccccc4)CC3)C2)nc2ccccc12` (stereo in doubt; cis) reads 435 nM.
Same read-out and setting: in the case of `O=c1[nH]c(CCCN2CCC(c3ccc(F)cc3)CC2)nc2c(Cl)cccc12` it was 47 nM.
For `O=c1[nH]c(CCCN2CCC(c3ccccc3)CC2)nc2c(Cl)cccc12`, the concentration at 2 h was found to be 3900 ng/g in data set [2] and 9400 ng/mL in data set [4]. Also, the concentration at 0.5 h in data set [3] came out at 12500 ng/mL; in data set [5] it was 11600 ng/g. The same molecule showed a half-inhibitory concentration (IC50) in data set [1] of 103 nM.
In the case of `O=c1[nH]c(N2CCC(N3CC=C(c4ccccc4)CC3)C2)nc2ccccc12` (configuration not stated), in data set [1], half-maximal inhibition (IC50) required 300 nM.
Same read-out and setting: the result for `O=c1[nH]c(C2=CC(N3CCN(c4ccc(F)cc4)CC3)CC2)nc2c(Cl)cccc12` (configuration not stated) reads 25 nM.
For the molecule `O=c1[nH]c(C2=CC(N3CCN(c4ccc(Cl)cc4)CC3)CC2)nc2ccccc12` (configuration not stated), the concentration at 2 h in data set [2] was 2200 ng/g; in data set [4], greater than 20400 ng/mL. The concentration at 0.5 h is greater than 20100 ng/mL in data set [3] and 1300 ng/g in data set [5]. Also, the 50% inhibitory concentration (IC50) in data set [1] was found to be 25 nM.
Regarding `O=c1[nH]c(CCCN2CC=C(c3ccc(F)cc3)CC2)nc2ccccc12`, in data set [1], the concentration for half-maximal inhibition (IC50) amounted to 16 nM.
On the same count and under the same terms, the result for `O=c1[nH]c(CCCN2CC=C(c3ccc(Cl)cc3)CC2)nc2ccccc12` reads 8.9 nM.
Turning to `O=c1[nH]c(C2=C[C@@H](N3CC=C(c4ccccc4)CC3)CC2)nc2c(Cl)cccc12`, the concentration at 2 h worked out at 3000 ng/g in data set [2] and 18100 ng/mL in data set [4]. Besides, the concentration at 0.5 h in data set [3] amounted to 17100 ng/mL; in data set [5], 2000 ng/g. Further, it took 15 nM to reach half-maximal inhibition in data set [1] (IC50).
In the case of `O=c1[nH]c(C2=C[C@@H](N3CCC(c4ccc(F)cc4)CC3)CC2)nc2c(Cl)cccc12`, the figures for the CLint scaled at 1 h in data set [7] and in data set [6] were 17 mL/min/kg and 686 mL/min/kg, respectively. The concentration at 2 h was 12500 ng/g in data set [2] and 11300 ng/mL in data set [4]. Further, the concentration at 0.5 h stood at 13600 ng/mL in data set [3] and 6700 ng/g in data set [5]. 35 nM corresponded to half-maximal inhibition in data set [1] (IC50).
For the molecule `O=c1[nH]c(CCCN2CC=C(c3ccccc3)CC2)nc2c(Cl)cccc12`, the concentration at 2 h worked out at 8400 ng/g in data set [2] and 1200 ng/mL in data set [4]. Further, the concentration at 0.5 h in data set [3] was 1300 ng/mL; in data set [5], 8000 ng/g.
In the case of `O=c1[nH]c(C2=C[C@@H](N3CCC(c4ccccc4)CC3)CC2)nc2c(Cl)cccc12`, the CLint scaled at 1 h in data set [7] was found to be 22 mL/min/kg; in data set [6] it was 1160 mL/min/kg. Also, the concentration at 2 h in data set [2] was 18100 ng/g; in data set [4], 4400 ng/mL. The concentration at 0.5 h came to 8700 ng/mL in data set [3] and 19800 ng/g in data set [5]. The same molecule yielded a half-inhibitory concentration (IC50) in data set [1] of 8.7 nM.
The molecule `Cc1cccc2c(=O)[nH]c(C3=CC(N4CCN(c5ccc(Cl)cc5)CC4)CC3)nc12` (configuration not stated) displayed a 50% inhibitory concentration (IC50) in data set [1] of 12 nM.
The same measure, in the same setting: in the case of `O=c1[nH]c(C2=CC(N3CC=C(c4ccc(F)cc4)CC3)CC2)nc2ccccc12` (configuration not stated) it was 18 nM; in that of `O=c1[nH]c(C2=C[C@H](N3CCC(c4ccc(F)cc4)CC3)CC2)nc2c(Cl)cccc12`, 257 nM; in that of `O=c1[nH]c(C2CCC(N3CCC(c4ccccc4)CC3)C2)nc2ccccc12` (stereo in doubt; trans), 555 nM.
On the same count and under the same terms, in the case of `Cc1cccc2c(=O)[nH]c(C3=CC(N4CC=C(c5ccc(F)cc5)CC4)CC3)nc12` (configuration not stated) it was 25 nM.
The same measure, in the same setting: in the case of `Cc1cccc2c(=O)[nH]c(C3=CC(N4CCC(c5ccc(F)cc5)CC4)CC3)nc12` (configuration not stated) it was 30 nM.
`Cc1cccc2c(=O)[nH]c(CCCN3CC=C(c4ccc(F)cc4)CC3)nc12` had a concentration for half-maximal inhibition (IC50) in data set [1] of 8 nM.
Still for that read-out and setting: in the case of `O=c1[nH]c(N2CC(N3CC=C(c4ccccc4)CC3)C2)nc2ccccc12` it was 504 nM.
